# How the values were obtained:
# [1] = system: S. typhimurium tester strains (TA98, TA100, and TA102); test: Ames test, overall over three strains; format: cell-based, Salmonella typhimurium; conditions: 5 × 10^–5 to 50 pmol/plate, with or without S9
# zebrafish embryos = conditions: at 1–50 μM; cited from earlier work
# S. typhimurium TA100 = test: Ames test, strain TA100; format: cell-based, Salmonella typhimurium
# chicken fetal liver = test: TBARs level; format: in vivo
# S. typhimurium TA98 = test: Ames test, strain TA98; format: cell-based, Salmonella typhimurium
# MCF-7 cells = test: MCF-7 cell proliferation assay; format: cell-based, human
# Procedure, shortened: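 MCF-7 cells exposed to test compound or E2 at six concentrations from 10–12 to 10–7 M in EA-free medium. Proliferation read as MTT product absorbance at 570 nm. Three independent trials, each in triplicate. % RME2 = 100 × (OD test − OD VC)/(max OD E2 − OD VC). EC50 from curve fitting. EEF = EC50 of E2/EC50 of sample. One-way ANOVA with Dunnett's test versus E2 at each concentration.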
# chicken embryo = test: Chicken embryonic assay; format: in vivo; conditions: for malformation rate / mortality rate / number of dead chicken embryo / number of malformation chicken embryo / weights: embryo / weights: heart / weights: liver: egg injection, day 18
# Swiss mice = conditions: 100 and 200 mg/kg; cited from earlier work
# ERβ = conditions: cited from earlier work
# [2] = TA100 +S9, 5 × 10^–2 pmol/plate
# [3] = TA100 +S9, 5 × 10^–3 pmol/plate
# [4] = TA100 +S9, 5 × 10^–4 pmol/plate
# [5] = TA100 +S9, 5 × 10^–5 pmol/plate
# [6] = TA100 -S9, 5 × 10^–2 pmol/plate
# [7] = TA100 -S9, 5 × 10^–3 pmol/plate
# [8] = TA100 -S9, 5 × 10^–4 pmol/plate
# [9] = TA100 -S9, 5 × 10^–5 pmol/plate
# [10] = higher dose (0.5 mM: 450–500 μg/kg; E2 0.1 mM: 91 μg/kg)
# [11] = lower dose (0.05 mM: 45–50 μg/kg; E2 0.01 mM: 9.1 μg/kg)
smiles,measurement,setting,value
O=c1cc(-c2ccc(O)cc2)oc2cc(O)cc(O)c12 [apigenin],Ames test outcome (signs of mutagenicity),[1],signs of mutagenicity
same,developmental toxicity in zebrafish model,zebrafish embryos,showing developmental toxicity
same,MI,"S. typhimurium TA100; TA100 +S9, 0.5 pmol/plate",1.4
same,number of revertants/plate (M ± SD),"S. typhimurium TA100; TA100 +S9, 0.5 pmol/plate",415 ± 4 revertants/plate
same,MI,"S. typhimurium TA100; TA100 +S9, 5 pmol/plate",1.3
same,number of revertants/plate (M ± SD),"S. typhimurium TA100; TA100 +S9, 5 pmol/plate",390 ± 4 revertants/plate
same,MI,"S. typhimurium TA100; TA100 +S9, 50 pmol/plate",1.3
same,number of revertants/plate (M ± SD),"S. typhimurium TA100; TA100 +S9, 50 pmol/plate",400 ± 2 revertants/plate
same,MI,S. typhimurium TA100; [2],1.2
same,number of revertants/plate (M ± SD),S. typhimurium TA100; [2],377 ± 15 revertants/plate
same,MI,S. typhimurium TA100; [3],1.1
same,number of revertants/plate (M ± SD),S. typhimurium TA100; [3],349 ± 10 revertants/plate
same,MI,S. typhimurium TA100; [4],1.1
same,number of revertants/plate (M ± SD),S. typhimurium TA100; [4],342 ± 14 revertants/plate
same,MI,S. typhimurium TA100; [5],1.2
same,number of revertants/plate (M ± SD),S. typhimurium TA100; [5],358 ± 6 revertants/plate
same,MI,"S. typhimurium TA100; TA100 -S9, 0.5 pmol/plate",1.0
same,number of revertants/plate (M ± SD),"S. typhimurium TA100; TA100 -S9, 0.5 pmol/plate",94 ± 4 revertants/plate
same,MI,"S. typhimurium TA100; TA100 -S9, 5 pmol/plate",1.0
same,number of revertants/plate (M ± SD),"S. typhimurium TA100; TA100 -S9, 5 pmol/plate",96 ± 4 revertants/plate
same,MI,"S. typhimurium TA100; TA100 -S9, 50 pmol/plate",1.0
same,number of revertants/plate (M ± SD),"S. typhimurium TA100; TA100 -S9, 50 pmol/plate",96 ± 8 revertants/plate
same,MI,S. typhimurium TA100; [6],0.9
same,number of revertants/plate (M ± SD),S. typhimurium TA100; [6],85 ± 6 revertants/plate
same,MI,S. typhimurium TA100; [7],0.8
same,number of revertants/plate (M ± SD),S. typhimurium TA100; [7],75 ± 13 revertants/plate
same,MI,S. typhimurium TA100; [8],0.9
same,number of revertants/plate (M ± SD),S. typhimurium TA100; [8],83 ± 6 revertants/plate
same,MI,S. typhimurium TA100; [9],0.9
same,number of revertants/plate (M ± SD),S. typhimurium TA100; [9],87 ± 6 revertants/plate
same,TBARs value,chicken fetal liver; higher dose (0.5 mM: 450–500 μg/kg),112.31 nmol/g
same,TBARs value,chicken fetal liver; lower dose (0.05 mM: 45–50 μg/kg),103.73 nmol/g
same,MI,"S. typhimurium TA98; TA98 +S9, 0.5 pmol/plate",1.1
same,number of revertants/plate (M ± SD),"S. typhimurium TA98; TA98 +S9, 0.5 pmol/plate",85 ± 6 revertants/plate
same,MI,"S. typhimurium TA98; TA98 +S9, 5 pmol/plate",1.1
same,number of revertants/plate (M ± SD),"S. typhimurium TA98; TA98 +S9, 5 pmol/plate",80 ± 10 revertants/plate
same,MI,"S. typhimurium TA98; TA98 +S9, 50 pmol/plate",1.0
same,number of revertants/plate (M ± SD),"S. typhimurium TA98; TA98 +S9, 50 pmol/plate",75 ± 20 revertants/plate
same,MI,"S. typhimurium TA98; TA98 +S9, 5 × 10^–2 pmol/plate",1.2
same,number of revertants/plate (M ± SD),"S. typhimurium TA98; TA98 +S9, 5 × 10^–2 pmol/plate",87 ± 6 revertants/plate
same,MI,"S. typhimurium TA98; TA98 +S9, 5 × 10^–3 pmol/plate",1.1
same,number of revertants/plate (M ± SD),"S. typhimurium TA98; TA98 +S9, 5 × 10^–3 pmol/plate",80 ± 18 revertants/plate
same,MI,"S. typhimurium TA98; TA98 +S9, 5 × 10^–4 pmol/plate",1.1
same,number of revertants/plate (M ± SD),"S. typhimurium TA98; TA98 +S9, 5 × 10^–4 pmol/plate",83 ± 9 revertants/plate
same,MI,"S. typhimurium TA98; TA98 +S9, 5 × 10^–5 pmol/plate",0.9
same,number of revertants/plate (M ± SD),"S. typhimurium TA98; TA98 +S9, 5 × 10^–5 pmol/plate",68 ± 2 revertants/plate
same,MI,"S. typhimurium TA98; TA98 -S9, 0.5 pmol/plate",0.9
same,number of revertants/plate (M ± SD),"S. typhimurium TA98; TA98 -S9, 0.5 pmol/plate",9 ± 1 revertants/plate
same,MI,"S. typhimurium TA98; TA98 -S9, 5 pmol/plate",1.3
same,number of revertants/plate (M ± SD),"S. typhimurium TA98; TA98 -S9, 5 pmol/plate",13 ± 1 revertants/plate
same,MI,"S. typhimurium TA98; TA98 -S9, 50 pmol/plate",1.1
same,number of revertants/plate (M ± SD),"S. typhimurium TA98; TA98 -S9, 50 pmol/plate",11 ± 4 revertants/plate
same,MI,"S. typhimurium TA98; TA98 -S9, 5 × 10^–2 pmol/plate",1.0
same,number of revertants/plate (M ± SD),"S. typhimurium TA98; TA98 -S9, 5 × 10^–2 pmol/plate",10 ± 4 revertants/plate
same,MI,"S. typhimurium TA98; TA98 -S9, 5 × 10^–3 pmol/plate",1.0
same,number of revertants/plate (M ± SD),"S. typhimurium TA98; TA98 -S9, 5 × 10^–3 pmol/plate",10 ± 3 revertants/plate
same,MI,"S. typhimurium TA98; TA98 -S9, 5 × 10^–4 pmol/plate",0.7
same,number of revertants/plate (M ± SD),"S. typhimurium TA98; TA98 -S9, 5 × 10^–4 pmol/plate",7 ± 3 revertants/plate
same,MI,"S. typhimurium TA98; TA98 -S9, 5 × 10^–5 pmol/plate",1.0
same,number of revertants/plate (M ± SD),"S. typhimurium TA98; TA98 -S9, 5 × 10^–5 pmol/plate",10 ± 3 revertants/plate
same,EEF (estradiol equivalent factor),MCF-7 cells; EC50 of E2 divided by that of the test compound,0.16
same,EC50,"MCF-7 cells; Homo sapiens, MCF7",0.062 nM
same,max % RME2,MCF-7 cells; highest % RME2 (relative maximum % E2) in test range 10^–12–10^–7 M,27%
same,malformation rate,chicken embryo; [10],0.0%
same,mortality rate,chicken embryo; [10],10.0%
same,number of dead chicken embryo,chicken embryo; [10],1
same,number of malformation chicken embryo,chicken embryo; [10],0
same,weights: embryo,chicken embryo; [10],21.49 ± 1.44 g
same,weights: heart,chicken embryo; [10],0.17 ± 0.02 g
same,weights: liver,chicken embryo; [10],0.41 ± 0.02 g
same,"fetal liver weight, lower compared with the VC",chicken embryo; higher-dose treatment,~20%
same,malformation rate,chicken embryo; [11],11.11%
same,mortality rate,chicken embryo; [11],10.0%
same,number of dead chicken embryo,chicken embryo; [11],1
same,number of malformation chicken embryo,chicken embryo; [11],1
same,weights: embryo,chicken embryo; [11],24.29 ± 0.03 g
same,weights: heart,chicken embryo; [11],0.18 ± 0.02 g
same,weights: liver,chicken embryo; [11],0.44 ± 0.02 g
same,hepatotoxicity,Swiss mice,led to hepatotoxicity
same,binding affinity for ERβ,ERβ,6%
